Results as given in ChEMBL document CHEMBL1275461, “Early bactericidal activity and pharmacokinetics of the diarylquinoline TMC207 in treatment of pulmonary tuberculosis” (Antimicrob Agents Chemother, 2008).

Legend:
[1] = test system: Mycobacterium tuberculosis; assay: Bactericidal activity against Mycobacterium tuberculosis in pulmonary tuberculosis patient assessed as reduction in sputum bacterial count at 300 mg/kg, po once daily measured after 6 days; format: functional
In short: (§1)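 Hospitalized treatment-naïve smear-positive patients took oral doses once daily, observed, after breakfast. Sputum was pooled over 16 h overnight at baseline, after each of the 7 dosing days, and on the night after the first standard-therapy dose. Sputum was stirred, digested with dithiothreitol for 20 min at room temperature, and diluted 10-fold. Dilutions were plated in quadruplicate on selective 7H11 agar and counted after 3-4 weeks at 37°C at 20-200 colonies. The read-out was change in log10 CFU/ml from baseline, with a count of 0 set to log 0.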

[2] = test system: Mycobacterium tuberculosis; assay: Bactericidal activity against Mycobacterium tuberculosis in pulmonary tuberculosis patient assessed as reduction in sputum bacterial count at 300 […], po once daily measured after 2 days; format: functional; in short: as §1
[3] = test system: Mycobacterium tuberculosis; assay: Bactericidal activity against Mycobacterium tuberculosis in pulmonary tuberculosis patient assessed as reduction in sputum bacterial count at 300 mg/kg, po once daily measured after 7 days; format: functional; in short: as §1
[4] = test system: Homo sapiens; assay: Cardiotoxicity in pulmonary tuberculosis patient assessed as increase in QT interval at 300 mg/kg, po once daily for 7 days; format: toxicity, organism-based; set-up: dose 300 mg/kg, route oral; conditions: in vivo, 168 h
[5] = test system: Mycobacterium tuberculosis; assay: Bactericidal activity against Mycobacterium tuberculosis in pulmonary tuberculosis patient assessed as reduction in sputum bacterial count at 300 […], po once daily measured after 3 days; format: functional; in short: as §1
[6] = test system: Mycobacterium tuberculosis; assay: Bactericidal activity against Mycobacterium tuberculosis in pulmonary tuberculosis patient assessed as reduction in sputum bacterial count at 300 […], po once daily measured after 1 day; format: functional; in short: as §1
[7] = test system: Mycobacterium tuberculosis; assay: Bactericidal activity against Mycobacterium tuberculosis in pulmonary tuberculosis patient assessed as reduction in sputum bacterial count at 300 mg/kg, po once daily measured after 4 days; format: functional; in short: as §1
[8] = test system: Homo sapiens; assay: Toxicity in pulmonary tuberculosis patient assessed as hemoptysis at 300 mg/kg, po once daily; format: organism-based; set-up: dose 300 mg/kg, route oral; conditions: in vivo
[9] = test system: Mycobacterium tuberculosis; assay: Bactericidal activity against Mycobacterium tuberculosis in pulmonary tuberculosis patient assessed as reduction in sputum bacterial count at 300 mg/kg, po once daily measured on day 8 after starting standard TB therapy; format: functional; in short: as §1
[10] = test system: Mycobacterium tuberculosis; assay: Bactericidal activity against Mycobacterium tuberculosis in pulmonary tuberculosis patient assessed as reduction in sputum bacterial count at 300 mg/kg, po once daily measured after 5 days; format: functional; in short: as §1
[11] = test system: Mycobacterium tuberculosis; assay: Bactericidal activity against Mycobacterium tuberculosis in pulmonary tuberculosis patient assessed as reduction in sputum bacterial count at 600 mg/kg, po once daily measured after 6 days; format: functional; in short: as §1
[12] = test system: Mycobacterium tuberculosis; assay: Bactericidal activity against Mycobacterium tuberculosis in pulmonary tuberculosis patient assessed as reduction in sputum bacterial count at 600 mg/kg, po once daily measured after 7 days; format: functional; in short: as §1
[13] = test system: Mycobacterium tuberculosis; assay: Bactericidal activity against Mycobacterium tuberculosis in pulmonary tuberculosis patient assessed as reduction in sputum bacterial count at 600 mg/kg, po once daily measured after 2 days; format: functional; in short: as §1
[14] = test system: Mycobacterium tuberculosis; assay: Bactericidal activity against Mycobacterium tuberculosis in pulmonary tuberculosis patient assessed as reduction in sputum bacterial count at 600 […], po once daily measured after 1 day; format: functional; in short: as §1
[15] = test system: Mycobacterium tuberculosis; assay: Bactericidal activity against Mycobacterium tuberculosis in pulmonary tuberculosis patient assessed as reduction in sputum bacterial count at 600 mg/kg, po once daily measured after 4 days; format: functional; in short: as §1
[16] = test system: Mycobacterium tuberculosis; assay: Bactericidal activity against Mycobacterium tuberculosis in pulmonary tuberculosis patient assessed as reduction in sputum bacterial count at 600 mg/kg, po once daily measured on day 8 after starting standard TB therapy; format: functional; in short: as §1
[17] = test system: Homo sapiens; assay: Cardiotoxicity in pulmonary tuberculosis patient assessed as increase in QT interval at 600 mg/kg, po once daily for 7 days; format: toxicity, organism-based; set-up: dose 600 mg/kg, route oral; conditions: in vivo, 168 h
[18] = test system: Mycobacterium tuberculosis; assay: Bactericidal activity against Mycobacterium tuberculosis in pulmonary tuberculosis patient assessed as reduction in sputum bacterial count at 600 mg/kg, po once daily measured after 3 days; format: functional; in short: as §1

SMILES	log10CFU/ml [1]	log10CFU/ml [2]	log10CFU/ml [3]	Time [4] [ms]	log10CFU/ml [5]	log10CFU/ml [6]	log10CFU/ml [7]	Activity [8] [%]	log10CFU/ml [9]	log10CFU/ml [10]	log10CFU/ml [11]	log10CFU/ml [12]	log10CFU/ml [13]	log10CFU/ml [14]	log10CFU/ml [15]	log10CFU/ml [16]	Time [17] [ms]	log10CFU/ml [18]
NNC(=O)c1ccncc1 [ISONIAZID]	-1.68	-0.57	-1.88	20.2	-1.34	-0.43	-1.32	13.3	-1.94	-1.41	–	–	–	–	–	–	–	–
CO[C@H]1/C=C/O[C@@]2(C)Oc3c(C)c(O)c4c(O)c(c(/C=N/N5CCN(C)CC5)c(O)c4c3C2=O)NC(=O)/C(C)=C\C=C\[C@H](C)[C@H](O)[C@@H](C)[C@@H](O)[C@@H](C)[C@H](OC(C)=O)[C@@H]1C [RIFAMPIN]	–	–	–	–	–	–	–	–	–	–	-1.55	-1.7	-0.88	-0.28	-1.17	-1.82	13	-0.89
